Hits are enriched below; roughly 12% of the tested compounds scored in any of these assays.
Diaphorase inh: counter-screen for diaphorase-based assays: diaphorase inhibitors and chemical oxidizers; diaphorase resazurin-to-resorufin fluorescence, NADH, 16 min; bacterial (C. kluyveri) enzyme, not human; 190,000 compounds, 0.69% hits; inhibition, % at 20 µM; AID 1217;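 active means primary screen inhibition at 20 µM above a set limit, cut at about 50% in these data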;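 further: plate controls were DMSO with full reaction for no effect and wells lacking NADH for full effect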
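Assay system: diaphorase enzyme from Clostridium kluyveri; Input: enzyme working solution with 0.14 U/mL diaphorase; Timing: 16 min at room temperature; Technique: resorufin fluorescence, excitation 544 nm, emission 590 nm; Benchmarks: positive control minus NADH, DMSO neutral control.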
WT yeast gro inh: growth inhibition of WT yeast, mitochondrial fusion screen. mitochondrial fusion phenotypic screen, WT strain. inhibition, % at 10 µM. 190,000 compounds, 2.1% hits. AID 1362; in the data active means inhibition above about 58%; tested in S. cerevisiae
L major viab: inhibitors of Leishmania major promastigote growth | Leishmania major promastigotes, resazurin fluorescence viability | inhibition, % at 10 µM | 200,000 compounds, 9% hits | AID 1063; in the data active means inhibition above about 50%;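 further: promastigotes grown with compound for 44 hours at 28 °C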
Diaphorase act: diaphorase activation or chemical reduction counter-screen; AID 1229; activation factor at 20 µM; Diaphorase/resazurin coupled assay, resorufin fluorescence, 16 min; active compounds read high; 1 = vehicle wells, 0 = NADH-free wells; 190,000 compounds, 0.005% hits;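 active means diaphorase activity raised at least twofold by the compound at 20 µM; inactive means activation factor below 2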
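Assay system: Purified diaphorase enzyme from Clostridium kluyveri | Amount: Enzyme 0.07 U/mL final | Dosing: Compound 20 µM once, DMSO 1% | Timing: 16 min reaction at room temperature | Detection: Fluorescence, excitation 544 nm and emission 590 nm | Evaluation: Higher resorufin formation from activation or reduction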
ROMK mod: human ROMK K+ channel modulation, primary screen. P48048. Tet-inducible ROMK, thallium flux fluorescence; actives lie on both sides. B-score at 10 µM. 130,000 compounds, 2% hits;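 active means signal ratio slope over the read window, or its plate-corrected B-score, at least 3 SD from the plate mean, either direction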;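 further: B-score of the F/F0 ratio slope over 7 to 12 s after thallium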
Target sequence (P48048 whole entry, looked up): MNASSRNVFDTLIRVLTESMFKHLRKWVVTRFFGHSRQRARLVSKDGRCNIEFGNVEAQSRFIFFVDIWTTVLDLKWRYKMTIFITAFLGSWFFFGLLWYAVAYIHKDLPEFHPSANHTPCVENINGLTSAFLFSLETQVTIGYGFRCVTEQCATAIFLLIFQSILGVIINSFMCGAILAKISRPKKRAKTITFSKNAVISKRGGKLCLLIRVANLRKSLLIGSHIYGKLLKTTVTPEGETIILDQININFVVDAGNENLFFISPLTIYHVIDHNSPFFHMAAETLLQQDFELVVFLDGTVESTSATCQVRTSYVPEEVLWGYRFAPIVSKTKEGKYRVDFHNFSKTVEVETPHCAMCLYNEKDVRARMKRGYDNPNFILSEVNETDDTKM
KCC2 mod: modulates chloride dependent transport by human KCC2; Q9H2X9; KCC2 cells, thallium flux FluoZin-2 fluorescence; B-score of Tl+ flux slope (higher = more flux/activation; lower = inhibition) at 10 µM; 190,000 compounds, 2.2% hits; AID 1456;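 active means thallium flux slope and its plate-corrected score both differing from the plate sample mean at a set confidence after two filtering rounds, in either direction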;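 further: slope of fluorescence scaled to starting intensity during 10 to 20 s after thallium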
KCC2 sec1: confirmation of human KCC2 transport modulators | HEK293-KCC2, thallium flux, FluoZin2 fluorescence; active compounds read high | shares compounds with KCC2 mod | 3,700 compounds, 15% hits | normalised thallium flux (F/F0 slope) at 10 µM;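 active means thallium flux slope above the same plate's solvent-only control mean plus 3 SD; inconclusive means the two replicate wells disagree; inactive means no significant difference from solvent-only control wells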
KCC2 bumet counter: thallium flux persisting under bumetanide in KCC2 cells, counter-screen secondary assay | 3,700 compounds, 49% hits | normalized thallium flux at 10 µM | shares compounds with KCC2 mod | HEK293-KCC2 + bumetanide/ouabain, thallium flux FluoZin2; active compounds read high;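 active means thallium entry rate above the same plate's blocked-transporter control wells by more than 3 SD; inconclusive means the two repeat wells disagree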;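 further: raw slope of fluorescence over initial fluorescence between 10 and 20 s after thallium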
KCC2 secondary2: confirmation of human KCC2 transport modulators; normalized thallium flux at 10 µM; HEK293-KCC2, thallium flux FluoZin2 fluorescence; actives lie on both sides; F/F0 rise rate, 10–20 s post-thallium; 3,700 compounds, 23% hits; AID 1715; shares compounds with KCC2 mod;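 active means thallium flux slope more than 3 SD above or below the plate's solvent-only control mean, mostly below; inconclusive means the two repeat wells disagreed; inactive means no significant shift from solvent-only controls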;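 further: raw slope with 0.1% DMSO as baseline and bumetanide as block control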
HEK293 Tl flux: acts in parental HEK cells, KCC2 counter-screen; shares compounds with KCC2 mod; HEK293 parental cells, thallium flux FluoZin2, ouabain; baseline-ratio fluorescence slope, 10–20 s after thallium; thallium flux rate (normalised fluorescence) at 10 µM; 3,700 compounds, 46% hits; AID 1716;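 active means thallium flux rate significantly above the same plate's solvent-only control wells, beyond their mean plus 3 SD; inconclusive means the two replicate wells gave conflicting results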
KCC2 retest ouab: confirmation of human KCC2 modulators with ouabain; raw Tl+ flux slope (below DMSO = inhibition, above = activation) at 10 µM; 3,700 compounds, 48% hits; HEK293-KCC2, thallium flux FluoZin2 fluorescence; bidirectional: low = inhibitor, high = activator; shares compounds with KCC2 mod;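 active means thallium flux slope beyond 3 SD from same-plate DMSO control mean in most replicates, usually higher, sometimes lower; inconclusive means repeat tests gave conflicting results; inactive means no significant difference from controls in most replicates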;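 further: slope of initial-normalized fluorescence between seconds 10 and 20 after thallium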
HEK293 Tl flux2: parental HEK flux effect, counter-screen 2; shares compounds with KCC2 mod; HEK293 parental, thallium flux FluoZin-2 fluorescence slope; thallium flux slope at 10 µM; 3,700 compounds, 33% hits;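 active means thallium flux slope above the same plate's solvent-control mean plus 3 SD in both duplicate wells; inconclusive means duplicate wells that disagreed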;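 further: run without ouabain in cells lacking the KCC2 cotransporter; slope of fluorescence scaled to its starting value between 10 and 20 s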
* hit, by the source's call; ? = inconclusive; . = no result given; ! = not active in a repeat.

SMILES	Diaphorase inh	WT yeast gro inh	L major viab	Diaphorase act	ROMK mod	KCC2 mod	KCC2 sec1	KCC2 bumet counter	KCC2 secondary2	HEK293 Tl flux	KCC2 retest ouab	HEK293 Tl flux2
Cn1cnc2cc(OC(=O)c3ccccc3)ccc21	14	-2	-2	0.9	0.074	.	0.01	0.0066	0.028	0.0073	0.05	?
Clc1ccc(OCCn2ccnc2)c(Cl)c1	16	6	25	0.8	.	0.5	.	.	.	.	.	.
S=c1[nH]nc(-c2cccc(Cl)c2)n1Cc1ccccc1	10	0	-10	0.9	-0.83	4*	0.015*	0.044*	0.037	?	0.038*	?
O=c1cc(O)nc(SCc2ccccc2)n1-c1ccc(F)cc1	11	-5	-16	0.9	.	.	.	.	.	.	.	.
O=C(OCn1ncc(Cl)c(Cl)c1=O)c1ccc(F)cc1	-7	-1	98*	1.1	.	-4.1*	0.0069	?	0.026*	0.0076	?	0.011
S=c1nc(C2CCCCC2)n(-c2ccccc2)[nH]1	19	11	5	0.8	.	126*	0.055*	0.14*	0.048*	0.078*	0.11*	0.031*
NS(=O)(=O)c1cccc(NC(=O)CCSc2ccc(Cl)cc2)c1	18	-13	-7	0.8	0.38	0.9	.	.	.	.	.	.
CC1=CC(C)(C)n2c(O)c(N=NC(N)=S)c3c(C)ccc1c32	11	6	5	0.9	.	3.8*	0.011	0.012*	0.035	0.016*	0.023	?
O=C(CSc1nnc(CNc2ccc(F)cc2)o1)c1ccccc1	.	-1	-3	.	-0.77	-3.8*	0.0063	0.006	0.029	0.0069	0.017	0.0093
CCOC(=O)CC1C(=O)NCCN1c1nc2ccc(C)cn2c(=O)c1/C=C1\SC(=S)N(CC(C)C)C1=O (centres undefined)	.	.	.	.	.	-5.2*	0.0035*	0.00041*	0.014*	0.0033*	0.0071*	0.0049*
O=C(Cn1cnc2c(nnn2Cc2ccc(F)cc2)c1=O)N1CCCc2ccccc21	18	-2	-1	0.8	-0.47	-4*	0.016	0.0051	0.025*	0.0077	0.015	0.011
Cc1nn(C)cc1/C=N/NC(=O)Cn1nccc1C	9	-4	-4	0.9	.	0.83	.	.	.	.	.	.
Oc1ccccc1C(Nc1nccs1)c1ccc2cccnc2c1O (centres undefined)	.	.	.	.	.	5*	0.0089	0.015*	0.029	0.0086*	?	0.0097
COc1cc(OC)cc(C(=O)NC(=S)N2CCCCCC2)c1	6	43	-3	0.9	0.45	74*	0.034*	0.11*	0.04*	0.062*	0.083*	0.021*
COCCN1C(=O)/C(=C/c2ccc(OCc3ccc(C(=O)O)cc3)c(OC)c2)SC1=Nc1ccccc1	18	59*	-2	0.8	-2.3	-5.7*	0.0074	0.0051	0.022*	0.0066	0.013*	0.0094
Cc1ccc(OCC(=O)NNC(=O)C(=O)N2CCCC2)c(C)c1	11	20	-4	0.9	-0.28	4.3*	0.0054	0.013*	0.035	0.013*	?	0.015*
O=C(Nc1ccc(F)cc1)/C(Cl)=C/c1ccccc1	9	7	-5	0.9	-0.22	0.023	.	.	.	.	.	.
Cc1noc(C)c1COc1ccc(C(=O)OCC(=O)NC2CCCCC2C)cc1 (centres undefined)	5	-9	-3	0.9	.	0.82	0.009	0.0055	0.033	0.008	0.018	?
CCOC(=O)COc1cnc2ccccc2n1	4	-12	-9	1	0.6	1.6	.	.	.	.	.	.
N#CC1=C(N)Oc2c(ccc3cccnc23)C1c1ccccc1 (centres undefined)	.	.	.	.	.	-0.76	.	.	.	.	.	.
Cc1c(C(=O)NCCSCc2ccc(F)cc2)cnn1-c1ccc(Cl)cc1	.	.	.	.	.	-3.8*	0.007	0.0047	?	0.0064	0.017*	0.0098
N#Cc1ccc(-c2ccc(OCC(=O)NCCc3ccccc3)cc2)cc1	11	1	-4	0.9	.	1.4	.	.	.	.	.	.
CNC(=S)N(CCc1c(C)[nH]c2ccccc12)Cc1ccco1	23	25	1	0.8	0.97	-0.56	.	.	.	.	.	.
Cc1cc(C)c2cccc(N)c2n1	19	5	-5	0.8	0.93	-0.22	.	.	.	.	.	.
CCc1ccccc1NNC(=O)c1snnc1C	.	.	.	.	.	5*	0.0099	0.0084*	0.033	0.0069	0.022	0.01
SMILES	Diaphorase inh	WT yeast gro inh	L major viab	Diaphorase act	ROMK mod	KCC2 mod	KCC2 sec1	KCC2 bumet counter	KCC2 secondary2	HEK293 Tl flux	KCC2 retest ouab	HEK293 Tl flux2
CC(C)N1CCC(N2CCN(C3CCCCCC3)CC2CCO)CC1 (centres undefined)	12	-3	0	0.9	0.59	.	.	.	.	.	.	.
O=C(CSc1nc(-c2ccccc2)nc2ccccc12)Nc1cccc(C(=O)O)c1	21	-16	-7	0.8	2.2	7.4*	0.0063	0.014*	0.034	0.015*	0.025*	0.017*
Cc1ccc(/C=N/NC(=S)NCCc2ccccc2)s1	11	1	-2	0.9	0.14	0.11	.	.	.	.	.	.
Cc1nc(N2CCN(Cc3ccccc3)CC2)nc2c1CCC2	-2	11	15	1	1.6	-1.2	.	.	.	.	.	.
CC/C(=N/Nc1ccccc1)c1cnnc(-c2ccccc2)n1	-5	12	13	1.1	-0.66	2.7*	0.0099	0.0056	0.033	0.0081	0.022	0.01
CCCCCn1c(=S)[nH]c2ncccc2c1=O	4	-26	-6	1	.	57*	0.038*	0.12*	0.046*	?	0.094*	0.036*
CCOC(=O)COc1cc(-n2c(=S)[nH]c3ccccc3c2=O)c(Cl)cc1Cl	24	30	-5	0.8	-0.16	4.3*	0.0078	0.022*	0.033	0.013*	?	0.016*
O=[N+]([O-])c1ncn(C23CC4CC(CC(C4)C2)C3)n1	.	.	.	.	.	-0.0085	.	.	.	.	.	.
CCCn1c(N)c(C(=O)CSc2nnc(Cc3ccccc3)o2)c(=O)n(C)c1=O	16	-1	18	0.8	.	-8.8*	0.0068	0.0049	0.02*	0.0086	0.015*	0.012

Screening data deposited in PubChem by several laboratories.
